What was measured:
CYP1A2 = target: T1, CYP1A2 (Homo sapiens, UniProt P05177); experiment: Inhibition of recombinant human CYP1A2 expressed in baker's yeast-derived microsomes (Sacchrosomes) at 10 uM using 3-cyano-7-ethoxycoumarin substrate by EROD assay relative to control; format: ADME; settings: probe 3-cyano-7-ethoxycoumarin
T1 sequence (P05177 whole entry): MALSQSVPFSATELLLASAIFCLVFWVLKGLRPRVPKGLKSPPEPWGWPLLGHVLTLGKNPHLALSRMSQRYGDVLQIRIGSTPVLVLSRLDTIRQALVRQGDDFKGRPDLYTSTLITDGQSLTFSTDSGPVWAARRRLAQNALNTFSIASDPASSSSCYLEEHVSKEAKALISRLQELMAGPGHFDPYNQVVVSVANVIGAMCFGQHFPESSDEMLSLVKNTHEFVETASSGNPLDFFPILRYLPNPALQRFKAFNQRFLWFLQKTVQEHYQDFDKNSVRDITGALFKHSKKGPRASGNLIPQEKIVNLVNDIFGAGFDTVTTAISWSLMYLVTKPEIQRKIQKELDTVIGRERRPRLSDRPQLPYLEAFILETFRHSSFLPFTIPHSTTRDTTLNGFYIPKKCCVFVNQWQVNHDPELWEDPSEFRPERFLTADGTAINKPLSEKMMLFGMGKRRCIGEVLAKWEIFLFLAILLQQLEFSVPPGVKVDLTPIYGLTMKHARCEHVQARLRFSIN
Outline: (§1)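 Yeast microsomes carrying recombinant CYP (Sacchrosomes). Substrates per isoform are 7-ethoxyresorufin, 3-cyano-7-ethoxycoumarin, EOMCC or dibenzylfluorescein, read as endpoint fluorescence. Background from compound-only wells without enzyme is subtracted. Independent triplicate runs; α-naphthoflavone positive control.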

CYP2D6 = CYP2D6 (Homo sapiens, UniProt P10635); experiment: Inhibition of recombinant human CYP2D6 expressed in baker's yeast-derived microsomes (Sacchrosomes) at 10 uM using 7-ethoxy-methyloxy-3-cyanocoumarin substrate by EROD assay relative to control; format: ADME; settings: probe 7-ethoxy-methyloxy-3-cyanocoumarin
Outline: as §1, with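 “(Sacchrosomes). […]” for “(Sacchrosomes).”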

CYP2C19 = CYP2C19 (Homo sapiens, UniProt P33261); experiment: Inhibition of recombinant human CYP2C19 expressed in baker's yeast-derived microsomes (Sacchrosomes) at 10 uM using 3-cyano-7-ethoxycoumarin substrate by EROD assay relative to control; format: ADME; settings: probe 3-cyano-7-ethoxycoumarin
Outline: as §1, with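 “(Sacchrosomes). […]” for “(Sacchrosomes).”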

CYP1A1 = target: T2, CYP1A1 (Homo sapiens, UniProt P04798); experiment: Inhibition of human recombinant CYP1A1 expressed in HEK293 cells at 10 uM using 7-ethoxyresorufin substrate preincubated for 30 mins followed by substrate addition and measured after 60 mins by fluorescence assay relative to control; format: cell-based; settings: HEK293 cells expressing human recombinant CYP1A1, probe 7-ethoxyresorufin
T2 sequence (P04798 whole entry): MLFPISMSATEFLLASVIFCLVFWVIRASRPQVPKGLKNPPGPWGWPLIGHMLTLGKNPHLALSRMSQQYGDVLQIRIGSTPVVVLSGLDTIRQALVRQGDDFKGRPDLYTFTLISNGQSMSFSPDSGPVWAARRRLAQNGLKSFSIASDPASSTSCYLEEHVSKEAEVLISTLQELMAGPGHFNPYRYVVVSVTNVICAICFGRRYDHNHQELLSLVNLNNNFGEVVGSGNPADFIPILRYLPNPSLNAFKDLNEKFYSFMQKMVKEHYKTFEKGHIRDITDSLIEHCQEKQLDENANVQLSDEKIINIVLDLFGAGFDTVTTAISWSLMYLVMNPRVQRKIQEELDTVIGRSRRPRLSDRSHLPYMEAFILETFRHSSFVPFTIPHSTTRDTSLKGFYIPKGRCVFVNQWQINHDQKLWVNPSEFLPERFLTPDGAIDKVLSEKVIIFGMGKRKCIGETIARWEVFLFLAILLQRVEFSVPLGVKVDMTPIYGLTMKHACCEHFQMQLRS
Outline: (§2)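 HEK293 cells adapted to suspension and transiently transfected with pcDNA3.1 plasmids carrying the individual CYP; 100×10^3 cells per well in triplicate. […] Fluorogenic substrate is then added at 5 μM and fluorescence read for 60 min.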

Cytochrome P450 1A1 = target: T3, Cytochrome P450 1A1 (Homo sapiens, UniProt P04798); experiment: Inhibition of human recombinant CYP1A1 expressed in HEK293 cells using 7-ethoxyresorufin substrate preincubated for 30 mins followed by substrate addition and measured after 60 mins by fluorescence assay relative to control; format: cell-based; outline: as §2
T3 sequence (P04798 whole entry): T2 sequence (P04798 whole entry)

Homo sapiens = species on record: Homo sapiens; experiment: Selectivity index, ratio of IC50 for inhibition of human recombinant CYP1B1 expressed in HEK293 cells by fluorescence assay to IC50 for inhibition of human recombinant CYP1A1 expressed in HEK293 cells by fluorescence assay; format: cell-based
Outline: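 HEK293 suspension cells transiently transfected with pcDNA3.1/CYP1B1 or pcDNA3.1/CYP1A1, 100×10^3 cells per well in triplicate. Compound (1 nM to 30 μM) preincubated 30 min at 37 °C, 8% CO2. 7-Ethoxyresorufin then added at 5 μM, and resorufin fluorescence (EROD) read over 60 min. IC50 taken from concentration-response for each isoform; index = CYP1B1 IC50 / CYP1A1 IC50.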

Sequence of CYP2D6 (P10635 whole entry): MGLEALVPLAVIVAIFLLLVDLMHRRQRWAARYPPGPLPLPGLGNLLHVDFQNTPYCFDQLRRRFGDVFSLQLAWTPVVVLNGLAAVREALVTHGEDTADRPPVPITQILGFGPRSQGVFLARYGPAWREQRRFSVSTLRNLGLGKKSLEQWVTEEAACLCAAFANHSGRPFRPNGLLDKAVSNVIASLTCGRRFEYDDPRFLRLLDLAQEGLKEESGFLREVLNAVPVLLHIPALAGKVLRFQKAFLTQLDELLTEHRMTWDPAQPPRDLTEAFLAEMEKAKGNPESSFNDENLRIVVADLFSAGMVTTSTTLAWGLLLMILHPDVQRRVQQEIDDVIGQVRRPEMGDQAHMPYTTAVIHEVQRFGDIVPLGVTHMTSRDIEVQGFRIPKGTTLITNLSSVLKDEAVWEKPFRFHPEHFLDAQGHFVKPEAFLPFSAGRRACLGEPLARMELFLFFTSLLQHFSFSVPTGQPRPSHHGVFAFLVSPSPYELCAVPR
Sequence of CYP2C19 (P33261 whole entry): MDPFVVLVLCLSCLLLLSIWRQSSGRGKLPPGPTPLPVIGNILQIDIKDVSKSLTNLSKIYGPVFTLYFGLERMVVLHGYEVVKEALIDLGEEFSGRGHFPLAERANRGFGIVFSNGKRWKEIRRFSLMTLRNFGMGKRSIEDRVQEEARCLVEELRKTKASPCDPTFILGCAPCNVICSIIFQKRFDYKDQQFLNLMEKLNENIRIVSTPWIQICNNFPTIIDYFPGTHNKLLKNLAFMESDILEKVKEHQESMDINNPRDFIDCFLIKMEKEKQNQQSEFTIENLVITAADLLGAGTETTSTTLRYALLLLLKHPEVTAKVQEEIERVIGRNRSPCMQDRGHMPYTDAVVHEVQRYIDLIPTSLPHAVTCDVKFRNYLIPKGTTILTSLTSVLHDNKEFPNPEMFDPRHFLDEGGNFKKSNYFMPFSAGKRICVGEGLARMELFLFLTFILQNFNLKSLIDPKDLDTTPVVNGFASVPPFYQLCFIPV

Structure (SMILES) | inhibition at 10 µM (CYP1A2) | inhibition at 10 µM (CYP2D6) | inhibition at 10 µM (CYP2C19) | inhibition at 1 h, 10 µM (CYP1A1) | IC50 (Cytochrome P450 1A1) | Ki (Cytochrome P450 1A1) | Ratio IC50 (Homo sapiens)
COc1c2ccoc2cc2oc(=O)ccc12 [BERGAPTEN] | 73% | 9% | 5% | 91% | 80 nM | 60 nM | 192
COc1c2ccoc2c(OC)c2oc(=O)ccc12 [ISOPIMPINELLIN] | 62% | 0% | 0% | 91% | 20 nM | 12 nM | 319
